{
  "source": "ChEMBL document CHEMBL5724801",
  "about": "“EUbOPEN Chemogenomics Library - Multiplex” (2024)",
  "tested_on": "Fibroblast",
  "assay": "Multiplex assay against human fibroblast",
  "type": "toxicity, cell-based",
  "how_it_was_run": "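At seeding, live cells were stained with Hoechst33342, BioTracker Green Microtubule Cytoskeleton Dye, MitoTracker Red and Annexin V Alexa Fluor 680. After compound addition they were imaged on a CQ1 microscope at 37°C and 5% CO2, and CellPathfinder machine-learning gating sorted them into Hoechst high-intensity objects or normal cells, with normal cells further split into healthy, pyknosed or fragmented nuclei and pyknosed cells into mitotic or apoptotic. Tubulin, mitochondrial-mass and membrane-permeability phenotypes are given as per cents of cells with healthy nuclei.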",
  "key": {"[1]": {"settings": "12 h, 1 µM, compound concentration 1 uM"}, "[2]": {"settings": "12 h, 10 µM, compound concentration 10 uM"}, "[3]": {"settings": "24 h, 1 µM, compound concentration 1 uM"}, "[4]": {"settings": "24 h, 10 µM, compound concentration 10 uM"}, "[5]": {"settings": "48 h, 1 µM, compound concentration 1 uM"}, "[6]": {"settings": "48 h, 10 µM, compound concentration 10 uM"}},
  "note": "Where “and” joins values, the source holds several entries; their conditions need not be identical. Equal entries are not always repeated.",
  "data": [
    {"smiles": "COC(=O)c1ccc2c(c1)NC(=O)/C2=C(\\Nc1ccc(N(C)C(=O)CN2CCN(C)CC2)cc1)c1ccccc1", "note": "[NINTEDANIB]", "values": [
      {"measurement": "Population Apoptotic (%)", "setting": "[1]", "value": "16.28% and 33.33%"},
      {"measurement": "Population Fragmented Nuclei (%)", "setting": "[1]", "value": "16.48% and 7.77%"},
      {"measurement": "Population Healthy Nuclei (%)", "setting": "[1]", "value": "59.09% and 77.67%"},
      {"measurement": "Population Hoechst High Intensity Objects (%)", "setting": "[1]", "value": 0, "unit": "%"},
      {"measurement": "Population Membrane Permeable-Phenotype (%)", "setting": "[1]", "value": "6.73% and 3.75%"},
      {"measurement": "Population Mitochondria Different-Phenotype (%)", "setting": "[1]", "value": "17.31% and 10%"},
      {"measurement": "Population Mitotic Cells (%)", "setting": "[1]", "value": "83.72% and 66.67%"},
      {"measurement": "Population Normal (%)", "setting": "[1]", "value": 100, "unit": "%"},
      {"measurement": "Population Pyknosed Nuclei (%)", "setting": "[1]", "value": "24.43% and 14.56%"},
      {"measurement": "Population Tubulin-Different-Phenotype (%)", "setting": "[1]", "value": "38.46% and 36.88%"},
      {"measurement": "Total Cell Count", "setting": "[1]", "value": "176 and 206"},
      {"measurement": "Population Apoptotic (%)", "setting": "[2]", "value": "40.91% and 35.76%"},
      {"measurement": "Population Fragmented Nuclei (%)", "setting": "[2]", "value": "5.54% and 1.86%"},
      {"measurement": "Population Healthy Nuclei (%)", "setting": "[2]", "value": "51.47% and 66.87%"},
      {"measurement": "Population Hoechst High Intensity Objects (%)", "setting": "[2]", "value": "0.65% and 0%"},
      {"measurement": "Population Membrane Permeable-Phenotype (%)", "setting": "[2]", "value": "29.11% and 30.65%"},
      {"measurement": "Population Mitochondria Different-Phenotype (%)", "setting": "[2]", "value": "33.54% and 14.24%"},
      {"measurement": "Population Mitotic Cells (%)", "setting": "[2]", "value": "59.09% and 64.24%"},
      {"measurement": "Population Normal (%)", "setting": "[2]", "value": "99.35% and 100%"},
      {"measurement": "Population Pyknosed Nuclei (%)", "setting": "[2]", "value": "43% and 31.26%"},
      {"measurement": "Population Tubulin-Different-Phenotype (%)", "setting": "[2]", "value": "51.27% and 85.14%"},
      {"measurement": "Total Cell Count", "setting": "[2]", "value": "309 and 483"},
      {"measurement": "Population Apoptotic (%)", "setting": "[3]", "value": "16.22% and 30%"},
      {"measurement": "Population Fragmented Nuclei (%)", "setting": "[3]", "value": "15.92% and 9.59%"},
      {"measurement": "Population Healthy Nuclei (%)", "setting": "[3]", "value": "65.67% and 76.71%"},
      {"measurement": "Population Hoechst High Intensity Objects (%)", "setting": "[3]", "value": 0, "unit": "%"},
      {"measurement": "Population Membrane Permeable-Phenotype (%)", "setting": "[3]", "value": "3.79% and 3.57%"},
      {"measurement": "Population Mitochondria Different-Phenotype (%)", "setting": "[3]", "value": "8.33% and 10.71%"},
      {"measurement": "Population Mitotic Cells (%)", "setting": "[3]", "value": "83.78% and 70%"},
      {"measurement": "Population Normal (%)", "setting": "[3]", "value": 100, "unit": "%"},
      {"measurement": "Population Pyknosed Nuclei (%)", "setting": "[3]", "value": "18.41% and 13.7%"},
      {"measurement": "Population Tubulin-Different-Phenotype (%)", "setting": "[3]", "value": "31.82% and 40.48%"},
      {"measurement": "Total Cell Count", "setting": "[3]", "value": "201 and 219"},
      {"measurement": "Population Apoptotic (%)", "setting": "[4]", "value": "45.74% and 54.65%"},
      {"measurement": "Population Fragmented Nuclei (%)", "setting": "[4]", "value": "5.3% and 6.9%"},
      {"measurement": "Population Healthy Nuclei (%)", "setting": "[4]", "value": "59.09% and 71.92%"},
      {"measurement": "Population Hoechst High Intensity Objects (%)", "setting": "[4]", "value": "0.75% and 0%"},
      {"measurement": "Population Membrane Permeable-Phenotype (%)", "setting": "[4]", "value": "12.18% and 13.36%"},
      {"measurement": "Population Mitochondria Different-Phenotype (%)", "setting": "[4]", "value": "45.51% and 32.53%"},
      {"measurement": "Population Mitotic Cells (%)", "setting": "[4]", "value": "54.26% and 45.35%"},
      {"measurement": "Population Normal (%)", "setting": "[4]", "value": "99.25% and 100%"},
      {"measurement": "Population Pyknosed Nuclei (%)", "setting": "[4]", "value": "35.61% and 21.18%"},
      {"measurement": "Population Tubulin-Different-Phenotype (%)", "setting": "[4]", "value": "66.67% and 90.75%"},
      {"measurement": "Total Cell Count", "setting": "[4]", "value": "266 and 406"},
      {"measurement": "Population Apoptotic (%)", "setting": "[5]", "value": "21.43% and 45%"},
      {"measurement": "Population Fragmented Nuclei (%)", "setting": "[5]", "value": "19.15% and 12.93%"},
      {"measurement": "Population Healthy Nuclei (%)", "setting": "[5]", "value": "74.89% and 78.45%"},
      {"measurement": "Population Hoechst High Intensity Objects (%)", "setting": "[5]", "value": 0, "unit": "%"},
      {"measurement": "Population Membrane Permeable-Phenotype (%)", "setting": "[5]", "value": "0.57% and 1.65%"},
      {"measurement": "Population Mitotic Cells (%)", "setting": "[5]", "value": "78.57% and 55%"},
      {"measurement": "Population Normal (%)", "setting": "[5]", "value": 100, "unit": "%"},
      {"measurement": "Population Pyknosed Nuclei (%)", "setting": "[5]", "value": "5.96% and 8.62%"},
      {"measurement": "Population Tubulin-Different-Phenotype (%)", "setting": "[5]", "value": "23.86% and 42.31%"},
      {"measurement": "Total Cell Count", "setting": "[5]", "value": "235 and 232"},
      {"measurement": "Population Apoptotic (%)", "setting": "[6]", "value": "60.29% and 65.38%"},
      {"measurement": "Population Fragmented Nuclei (%)", "setting": "[6]", "value": "8.47% and 8.93%"},
      {"measurement": "Population Healthy Nuclei (%)", "setting": "[6]", "value": "64.11% and 83.57%"},
      {"measurement": "Population Hoechst High Intensity Objects (%)", "setting": "[6]", "value": 0, "unit": "%"},
      {"measurement": "Population Membrane Permeable-Phenotype (%)", "setting": "[6]", "value": "9.43% and 8.97%"},
      {"measurement": "Population Mitochondria Different-Phenotype (%)", "setting": "[6]", "value": "44.65% and 33.45%"},
      {"measurement": "Population Mitotic Cells (%)", "setting": "[6]", "value": "39.71% and 34.62%"},
      {"measurement": "Population Normal (%)", "setting": "[6]", "value": 100, "unit": "%"},
      {"measurement": "Population Tubulin-Different-Phenotype (%)", "setting": "[6]", "value": "58.49% and 91.72%"},
      {"measurement": "Total Cell Count", "setting": "[6]", "value": "248 and 347"}
    ]},
    {"smiles": "CC(=O)O[C@H]1C(=O)[C@@]2(C)[C@H]([C@H](OC(=O)c3ccccc3)[C@]3(O)C[C@H](OC(=O)[C@H](O)[C@@H](NC(=O)c4ccccc4)c4ccccc4)C(C)=C1C3(C)C)[C@]1(OC(C)=O)CO[C@@H]1C[C@@H]2O", "note": "[PACLITAXEL]", "values": [
      {"measurement": "Population Apoptotic (%)", "setting": "[2]", "value": "65% and 39%"},
      {"measurement": "Population Fragmented Nuclei (%)", "setting": "[2]", "value": "19% and 34%"},
      {"measurement": "Population Healthy Nuclei (%)", "setting": "[2]", "value": "63% and 39%"},
      {"measurement": "Population Hoechst High Intensity Objects (%)", "setting": "[2]", "value": "5% and 1%"},
      {"measurement": "Population Membrane Permeable-Phenotype (%)", "setting": "[2]", "value": "0% and 6%"},
      {"measurement": "Population Mitochondria Different-Phenotype (%)", "setting": "[2]", "value": "10% and 13%"},
      {"measurement": "Population Mitotic Cells (%)", "setting": "[2]", "value": "34% and 60%"},
      {"measurement": "Population Normal (%)", "setting": "[2]", "value": "94% and 98%"},
      {"measurement": "Population Pyknosed Nuclei (%)", "setting": "[2]", "value": "16% and 25%"},
      {"measurement": "Population Tubulin-Different-Phenotype (%)", "setting": "[2]", "value": "17% and 44%"},
      {"measurement": "Total Cell Count", "setting": "[2]", "value": "167 and 111"},
      {"measurement": "Population Apoptotic (%)", "setting": "[4]", "value": "70% and 30%"},
      {"measurement": "Population Fragmented Nuclei (%)", "setting": "[4]", "value": "19% and 36%"},
      {"measurement": "Population Healthy Nuclei (%)", "setting": "[4]", "value": "63% and 45%"},
      {"measurement": "Population Hoechst High Intensity Objects (%)", "setting": "[4]", "value": "1% and 2%"},
      {"measurement": "Population Membrane Permeable-Phenotype (%)", "setting": "[4]", "value": "0% and 6%"},
      {"measurement": "Population Mitochondria Different-Phenotype (%)", "setting": "[4]", "value": "9% and 10%"},
      {"measurement": "Population Mitotic Cells (%)", "setting": "[4]", "value": "29% and 70%"},
      {"measurement": "Population Normal (%)", "setting": "[4]", "value": "98% and 97%"},
      {"measurement": "Population Pyknosed Nuclei (%)", "setting": "[4]", "value": "16% and 18%"},
      {"measurement": "Total Cell Count", "setting": "[4]", "value": "164 and 114"},
      {"measurement": "Population Apoptotic (%)", "setting": "[6]", "value": "76% and 54%"},
      {"measurement": "Population Fragmented Nuclei (%)", "setting": "[6]", "value": "31% and 48%"},
      {"measurement": "Population Healthy Nuclei (%)", "setting": "[6]", "value": "50% and 42%"},
      {"measurement": "Population Hoechst High Intensity Objects (%)", "setting": "[6]", "value": "4% and 0%"},
      {"measurement": "Population Membrane Permeable-Phenotype (%)", "setting": "[6]", "value": "0% and 3%"},
      {"measurement": "Population Mitochondria Different-Phenotype (%)", "setting": "[6]", "value": "16% and 9%"},
      {"measurement": "Population Mitotic Cells (%)", "setting": "[6]", "value": "23% and 45%"},
      {"measurement": "Population Normal (%)", "setting": "[6]", "value": "95% and 100%"},
      {"measurement": "Population Pyknosed Nuclei (%)", "setting": "[6]", "value": "17% and 8%"},
      {"measurement": "Population Tubulin-Different-Phenotype (%)", "setting": "[6]", "value": "20% and 40%"},
      {"measurement": "Total Cell Count", "setting": "[6]", "value": "177 and 129"}
    ]}
  ]
}
